# From PubChem
# STAT3 inh: reduces IL-6 driven STAT3 reporter signal; U3A cells, IL-6 STAT3-luciferase reporter, luminescence; host cell line lacks STAT1; inhibition, % at 5.5 µM; 190,000 compounds, 0.89% hits; AID 862;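 active means inhibition above the mean inhibition across all screened compounds plus 3 SD, cut at about 44% in these data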;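 further: 0% = DMSO only wells and 100% = 100 µM nifuroxazide control wells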
# STAT1 act: STAT1 signaling activation; NIH 3T3 STAT1-luciferase reporter, IFN-gamma, luminescence; 100% = IFN-gamma alone, no compound; activation (% of control), % at 5.5 µM; 200,000 compounds, 2.6% hits; AID 932;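 active means activation above the screen-wide mean activation plus 3 SD, cut at about 130% in these data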;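 further: raw ratio to IFN-gamma control signal so 100% means no change and 0% no light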
# STAT1 inh: reduces IFN-gamma driven STAT1 reporter signal. AID 920. 200,000 compounds, 0.35% hits. inhibition, % at 5.5 µM. NIH 3T3 STAT1-luciferase reporter, luminescence;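 active means inhibition above a set limit, the mean inhibition across all tested compounds plus 3 SD, cut at about 34% in these data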;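 further: 0% = IFN-gamma with DMSO and 100% = IFN-gamma with 300 µM nifuroxazide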
# STAT3 act: activators of IL-6 induced STAT3 signaling. 190,000 compounds, 0.91% hits. AID 871. activation (% of control), % at 5.6 µM. U3A cells, IL-6 STAT3-luciferase reporter, luminescence; 100% = signal with IL-6 EC80 alone;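 active means activation above the screen-wide mean of compound activation plus 3 SD, cut at about 130% in these data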;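 further: 0% = background luminescence of wells with medium and substrate only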
#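 Material: STAT3-luciferase reporter U3A cells; Probe or stimulus: IL-6 (33 ng/mL); Incubation: compound pre-incubation 1 h before IL-6, then 6 h stimulation at 37 °C; Technique: luminescence from STAT3-driven luciferase reporter; Evaluation: % activation versus median of IL-6-stimulated wells; Controls: IL-6-only high control.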
# The depositor's hits bear a star; . = no result given. Most compounds without a hit are left out; they make up all but 4.3% or so of the library.
SMILES,STAT3 inh,STAT1 act,STAT1 inh,STAT3 act
Cn1c(-c2ccccc2)cnc1SCC(=O)N1CCCc2ccccc21,11.7,103.3,-3.7,88.4
CCOC(=O)c1ccc(N/C=C/C(=O)c2ccccc2)cc1,24.1,118.2,-21.3,81.9
O=C(Nc1ccccc1)c1ccc(-c2ccc(F)cc2)s1,-3.3,142.9*,-49.7,108.7
O=C(NNC(=S)Nc1cccc2ccccc12)c1cccc(Br)c1,-10.3,101.2,0.5,108.7
O=C(O)C1CCN(S(=O)(=O)/C=C/c2ccccc2)CC1,-2.5,98.4,1.8,107.5
Cc1noc(C)c1COC(=O)CCCc1c[nH]c2ccccc12,-32.1,87.7,13.8,133.7*
O=S(=O)(NCc1cn2ccsc2n1)c1ccc(Oc2ccccc2)cc1,61.8*,79.0,23.0,51.7
CC(C)(C)c1ccc(NC(=O)Nc2ccc(OCC(=O)N3CCOCC3)cc2)cc1,12.1,134.0*,-38.5,95.2
Cc1cccc(NC(=O)c2cc([N+](=O)[O-])ccc2N2CCCCC2)n1,4.5,102.3,-5.6,100.3
CN(C)c1ccc(-c2nc3ccccn3c2/N=C/c2ccc(Br)cc2)cc1,13.6,134.2*,-38.4,90.2
COc1ccccc1OCCC(=O)OCC(=O)c1[nH]c(C)c(C(C)=O)c1C,2.6,84.5,17.2,98.3
O=[N+]([O-])c1cc(/C=N/N2CCCCC2)ccc1Cl,11.0,132.5*,-35.3,94.1
COc1cc2c(cc1NC(=O)c1cccc(S(=O)(=O)N(C)C)c1)oc1ccccc12,5.6,134.4*,-37.6,96.4
Nc1nccc(-c2cccs2)n1,1.9,108.3,-10.5,104.3
C/C(=N\NC(=O)c1ccoc1C)c1cccnc1,-1.6,142.8*,-47.8,102.1
COc1ccccc1OCCC(=O)Nc1cccc(S(=O)(=O)N2CCCCC2)c1,1.6,98.2,1.4,99.8
O=C(Nc1ccc(S(=O)(=O)N2CCCC2)cc1)c1cnccn1,3.6,89.4,9.7,98.9
O=C(N/N=C/c1ccc(Br)s1)c1ccccn1,8.9,137.4*,-41.4,95.3
N#CCn1cnc2sc(-c3ccccc3)cc2c1=O,11.4,123.1,-27.1,93.9
Nn1c(-c2cccs2)nc2sc3c(c2c1=O)CCCC3,-27.5,141.5*,-45.4,128.5
O=C(Nc1ccccc1)N1CC=C(c2ccccc2)CC1,19.2,144.7*,-48.3,86.9
CCc1ccccc1NC(=O)CCCSc1nc2ccccc2s1,-14.4,108.2,-9.1,107.5
Cc1ccc(NC(=O)c2cc(-c3ccccc3)nn2-c2ccccc2)cc1,-8.4,104.9,-5.5,104.7
CCCc1nc2c(c(=O)c3ccccc3n2C)c(=O)n1-c1ccc(F)cc1,-26.6,108.4,-9.4,119.3
Cc1ccc(NC(=O)Nc2ccccc2CC[N+](=O)[O-])cc1,-29.5,102.3,-2.8,133.2*
SMILES,STAT3 inh,STAT1 act,STAT1 inh,STAT3 act
O=C1C2CCCN2C(=O)N1CCCCN1CCN(CCO)CC1 (centres undefined),6.2,106.7,-7.6,98.5
Cc1ccc2nc3sc(C(=O)N4CCOCC4)c(N)c3cc2c1,89.9*,54.0,50.4*,28.6
COc1ccc(N/N=C(/C#N)S(=O)(=O)C(C)(C)C)cc1,3.5,96.8,3.0,100.4
O=C(/C=C/c1cccs1)Nc1cccc(NC(=O)/C=C/c2cccs2)n1,-0.6,121.2,-23.4,105.5
C=CCN(c1cccc(C(F)(F)F)c1)S(=O)(=O)c1cccc(C(=O)OCC(=O)Nc2ccccc2)c1,16.9,88.0,13.5,87.3
O=C(/C(=C(\[O-])c1ccccc1)[n+]1ccc2ccccc2c1)c1ccc([N+](=O)[O-])cc1,-15.6,90.0,11.4,115.6
O=C(CNC(=O)c1ccccc1C(=O)O)c1ccccc1,15.7,130.0*,-32.6,89.2
COC(=O)c1cc(NC(=O)Cc2ccc(OC)c(OC)c2)cc(C(=O)OC)c1,4.8,97.7,2.5,99.0
O=C(Nc1c(F)cccc1F)c1cnc(N2CCN(c3ccccn3)CC2)c2ccccc12,7.8,106.1,-6.6,98.3
COc1cc2c(cc1NC(=O)C1CCCO1)oc1ccccc12 (centres undefined),-76.5,147.0*,-51.0,166.3*
CC(C)CC(=O)Nc1ccc2c3c(cccc13)CC2,14.9,96.8,3.6,85.7
Cc1ccccc1C(=O)N/N=C/c1ccsc1C,-7.7,132.7*,-37.0,111.1
Cc1ccc(C)n1NC(=O)c1ccccc1[N+](=O)[O-],5.1,103.2,-4.1,97.8
Clc1ccc(/C=N/Nc2ccccn2)cc1,24.9,135.4*,-35.5,82.6
O=C(NCc1ccc(Cl)cc1)c1cc2ccccn2n1,7.5,110.3,-11.4,101.2
Cc1ccc(C(=O)Nc2nc(=O)n(C(=O)c3ccccc3Cl)s2)cc1,-18.6,141.0*,-44.3,121.9
COc1ccc(C(=O)C[n+]2ccc3c(c2)nnn3-c2ccccc2)cc1,9.5,106.3,-9.1,97.1
COCCn1c(C)cc(/C=C2/NC(=O)N(c3ccc(Cl)cc3)C2=O)c1C,-3.1,98.2,2.0,102.7
CN(C)S(=O)(=O)c1cc(NC(=O)Cn2ccsc2=N)ccc1Cl,3.7,103.2,-4.9,103.7
O=C(Cn1ncc(N2CCCC2)c(Cl)c1=O)c1ccc(Cl)cc1,-0.1,135.6*,-41.1,110.2
COc1ccc2oc(=O)c(C(=O)C[n+]3cccc(C)c3)cc2c1,0.8,94.7,6.2,101.3
O=C(/C=C/Nc1ccc(Oc2ccccc2)cc1)c1ccco1,34.2,140.1*,-46.3,73.5
Cc1ccc(CNC(=O)c2ccc3c(c2)NC(=O)C(N2CCOCC2)S3)cc1 (centres undefined),-33.3,91.0,11.2,133.5*
Cc1ccc(Nc2nc(=O)c3cccnc3s2)cc1,-46.6,137.4*,-40.7,143.8*
COC(=O)C(CCSC)NC(=O)c1cc2c(n(-c3ccccc3)c1=O)CC(C)(C)CC2=O (centres undefined),8.3,100.1,-0.1,94.8
SMILES,STAT3 inh,STAT1 act,STAT1 inh,STAT3 act
CCN(CC)c1ccc(NC(=O)c2ccc(Br)o2)cc1,-2.3,132.7*,-33.2,107.7
C/C(=N/NC(=O)c1ccoc1C)c1ccc(N2CCOCC2)cc1,4.3,145.7*,-51.2,98.6
CCCCOC(=O)Nc1ccc(S(=O)(=O)Nn2cnnc2)cc1,5.0,94.9,4.4,101.2
CC(C)CC(C(=O)N1CCc2ccccc2C1)N1C(=O)c2ccccc2C1=O (centres undefined),-36.4,91.3,9.5,134.2*
O=Cc1ccc(-c2nc3ccccc3s2)o1,22.7,129.5*,-30.7,82.2
Cc1ccc(/C=C/C(=O)Nc2nc3ccccc3[nH]2)cc1,-15.3,128.6*,-32.0,114.7
O=c1c(Br)c(N2CCCCC2)cnn1-c1ccccc1,13.6,146.6*,-50.8,90.5
Cc1nn(-c2ccc(F)cc2)c(Cl)c1/C=N/NC(=O)c1cccs1,2.0,141.9*,-46.9,100.2
Cn1c(=O)c(C(=O)Nc2cccnc2)c(O)c2ccccc21,-35.9,113.6,-14.7,133.5*
CN(C(=O)c1cccnc1)c1nnc(-c2ccccn2)s1,11.0,135.9*,-39.2,92.2
